Reference: ChEMBL document CHEMBL1124161, “4-Hydroxy-3-quinolinecarboxamides with antiarthritic and analgesic activities” (J Med Chem, 1988)
Calls of active or inactive are those of the source. No cut-off for these calls is given here.

Experiments:
Mus musculus [1] = experiment: Analgesic activity against acetic acid induced writhing test in mouse after peroral administration; assay type: functional
Mus musculus [2] = experiment: Analgesic activity against acetic acid induced writhing test in mouse after peroral administration (treatment was 6 hr before testing); assay type: functional; settings: po
Method in brief: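 Groups of 10 female mice (20–22 g), fasted 7 h, dosed orally 6 h before ip injection of 0.2 mL 1% aqueous acetic acid. Stretching and writhing movements counted from minute 5 to 20 after irritant. ED50 evaluated graphically or by computerized least-squares curve fitting.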

Rattus norvegicus [3] = experiment: Ulcerogenic effect against gastric ulcer in rats after oral administration; assay type: functional, Stomach
Method in brief: (§1)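 Groups of eight female rats (120–150 g), fasted 24 h, dosed orally; killed 7 h later and stomachs scored. Ulceration index = (mean ulcer degree × rats with ulcers / number of rats) × 100, ulcers being scores above 0.5. ED100 (index 100, max 300) read graphically.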

Rattus norvegicus [4] = experiment: Anti-arthritis activity against adjuvant-induced arthritis in rats after peroral administration; assay type: functional; settings: Rattus norvegicus, po; read-out: ED50
Method in brief: (§2)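 Groups of five male Lewis rats, 40–50 days old, given intraplantar injection in right hind paw of 0.6 mg Mycobacterium butyricum in 0.1 mL Bayol 55. Drug given in food from adjuvant day to day 17. Injected and noninjected hind paw volumes measured day 17 against normal controls. ED50 by least-squares curve fitting or Litchfield–Wilcoxon probit.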

Rattus norvegicus [5] = experiment: Antiinflammatory activity against carrageenan-induced foot edema in rat after peroral administration; assay type: functional; settings: po
Method in brief: (§3)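 Groups of eight male Sprague-Dawley rats (150–180 g) dosed orally at the time of subplantar injection of 0.5 mg carrageenin. Paw volume difference measured before and 5 h after injection. Expressed as ED40, estimated graphically or by Litchfield–Wilcoxon probit analysis.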

Rattus norvegicus [6] = experiment: Antiarthritis activity against adjuvant-induced arthritis in rats after peroral administration; range is (1.9-5.3); assay type: functional; settings: po; method in brief: as §2
Rattus norvegicus [7] = experiment: Ulcerogenic effect against intestinal ulcer in rats after oral administration; assay type: functional
Method in brief: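 Nonfasted male rats (150–180 g) killed 24 h after oral dosing, and intestinal ulcers scored. Ulceration index = (mean degree × rats with ulcers / rats) × 100. ED100 (index 100) determined graphically.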

[8] = biological target: T1, Polyunsaturated fatty acid 5-lipoxygenase (Rattus norvegicus, UniProt P12527); experiment: Inhibition of 5-lipoxygenase from rat peritoneal neutrophils in vitro
T1 sequence (P12527 whole entry): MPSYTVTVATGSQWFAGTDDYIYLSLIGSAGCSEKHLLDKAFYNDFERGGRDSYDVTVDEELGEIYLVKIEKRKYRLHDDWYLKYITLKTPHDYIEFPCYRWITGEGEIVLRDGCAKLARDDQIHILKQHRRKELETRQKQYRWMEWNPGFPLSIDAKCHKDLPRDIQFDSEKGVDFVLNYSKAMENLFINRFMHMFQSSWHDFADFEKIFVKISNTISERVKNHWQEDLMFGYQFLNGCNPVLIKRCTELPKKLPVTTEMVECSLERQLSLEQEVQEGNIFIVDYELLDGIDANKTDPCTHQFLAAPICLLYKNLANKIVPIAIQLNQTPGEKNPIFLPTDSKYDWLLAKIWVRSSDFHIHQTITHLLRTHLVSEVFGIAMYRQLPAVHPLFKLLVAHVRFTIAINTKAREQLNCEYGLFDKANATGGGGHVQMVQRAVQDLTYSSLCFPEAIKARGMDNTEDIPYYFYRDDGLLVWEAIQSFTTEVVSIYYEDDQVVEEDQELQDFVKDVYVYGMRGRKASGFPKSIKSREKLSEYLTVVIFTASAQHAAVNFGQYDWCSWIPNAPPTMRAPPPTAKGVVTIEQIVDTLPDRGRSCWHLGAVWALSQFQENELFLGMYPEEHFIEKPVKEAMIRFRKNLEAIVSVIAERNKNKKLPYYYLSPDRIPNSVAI

Cyclooxygenase = biological target: T2, Cyclooxygenase (Bos taurus, UniProt O62664+O62698); experiment: Inhibition of bovine Prostaglandin G/H synthase in seminal vesicle microsomes in vitro
T2 sequence (O62664 whole entry): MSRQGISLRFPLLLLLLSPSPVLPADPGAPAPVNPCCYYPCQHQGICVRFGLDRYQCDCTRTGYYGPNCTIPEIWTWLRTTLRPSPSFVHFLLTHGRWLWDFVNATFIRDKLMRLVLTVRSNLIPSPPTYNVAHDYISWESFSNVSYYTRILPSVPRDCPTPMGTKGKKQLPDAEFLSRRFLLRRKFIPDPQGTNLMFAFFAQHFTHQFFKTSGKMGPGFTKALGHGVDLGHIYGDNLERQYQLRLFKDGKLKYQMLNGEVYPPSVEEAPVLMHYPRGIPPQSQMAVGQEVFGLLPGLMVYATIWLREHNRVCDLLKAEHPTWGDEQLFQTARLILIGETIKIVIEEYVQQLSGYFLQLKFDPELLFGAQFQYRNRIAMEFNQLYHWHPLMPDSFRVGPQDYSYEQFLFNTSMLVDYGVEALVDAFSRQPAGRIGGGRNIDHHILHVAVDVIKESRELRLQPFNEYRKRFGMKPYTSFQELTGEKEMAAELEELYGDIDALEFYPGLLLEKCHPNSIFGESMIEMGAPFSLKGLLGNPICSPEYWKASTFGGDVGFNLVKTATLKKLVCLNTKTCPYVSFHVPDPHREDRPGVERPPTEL
T2 sequence (O62698 whole entry): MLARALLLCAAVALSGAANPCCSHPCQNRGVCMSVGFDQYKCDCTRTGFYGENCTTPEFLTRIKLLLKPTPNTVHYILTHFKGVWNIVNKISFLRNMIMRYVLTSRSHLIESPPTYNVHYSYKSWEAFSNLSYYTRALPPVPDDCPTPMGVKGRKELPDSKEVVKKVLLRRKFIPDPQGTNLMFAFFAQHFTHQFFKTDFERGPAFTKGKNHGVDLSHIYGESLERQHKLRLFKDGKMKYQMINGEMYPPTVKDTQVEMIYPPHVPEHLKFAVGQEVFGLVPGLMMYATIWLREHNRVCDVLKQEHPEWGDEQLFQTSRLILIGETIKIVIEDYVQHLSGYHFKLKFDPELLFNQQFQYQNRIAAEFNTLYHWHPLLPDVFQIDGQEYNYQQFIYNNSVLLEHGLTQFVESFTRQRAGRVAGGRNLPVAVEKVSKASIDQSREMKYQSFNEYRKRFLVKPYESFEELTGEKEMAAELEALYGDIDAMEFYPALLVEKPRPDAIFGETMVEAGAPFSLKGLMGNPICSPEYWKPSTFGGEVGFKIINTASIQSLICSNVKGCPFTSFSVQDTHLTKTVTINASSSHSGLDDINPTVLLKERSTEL

Rattus norvegicus [9] = experiment: (§4) Ulcerogenic effect against gastric ulcer in rat after oral administration; assay type: functional; settings: Stomach; method in brief: as §1
Rattus norvegicus [10] = experiment: Antiinflammatory activity against carrageenan-induced foot edema in rat after peroral administration calculated from at least four doses
Mus musculus [11] = experiment: Analgesic activity against acetic acid induced writhing test in mouse after peroral administration; range is (3.2-7.9); assay type: functional; settings: po
Rattus norvegicus [12] = experiment: Ulcerogenic effect against intestinal ulcer in rats after oral administration of 500 mg/kg; IA=Inactive; assay type: functional, organism-based; design: dose 500 mg/kg
Method in brief: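 Nonfasted male rats (150–180 g) killed 24 h after oral dosing; intestinal ulcers scored and ulceration index computed from mean ulcer degree times fraction of rats with ulcers ×100; ED100 (index 100) determined graphically.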

Rattus norvegicus [13] = experiment: as §4; assay type: functional, Stomach; method in brief: as §1
Rattus norvegicus [14] = experiment: Antiinflammatory activity against carrageenan-induced foot edema in rat after peroral administration calculated from 4 doses; assay type: functional; settings: po; method in brief: as §3
[15] = Mus musculus, po, read-out: ED50

Row | SMILES | ED50 (Mus musculus [1]; [15]) | ED50 (Mus musculus [2]) | ED100 (Rattus norvegicus [3]) | ED50 (Rattus norvegicus [4]) | ED40 (Rattus norvegicus [5]) | ED50 (Rattus norvegicus [6]) | ED100 (Rattus norvegicus [7]) | IC50 [8] | IC50 (Cyclooxygenase) | ED50 (Mus musculus [1]) | ED100 (Rattus norvegicus [9]) | ED40 (Rattus norvegicus [10]) | ED50 (Mus musculus [11]) | ED100 (Rattus norvegicus [12]) | ED100 (Rattus norvegicus [13]) | ED40 (Rattus norvegicus [14])
1 | CC[C@H](N)c1nc2c(C(F)(F)F)cccc2c(O)c1C(=O)Nc1nccs1 | 35 mg/kg | 30 mg/kg | 80 mg/kg | 5 mg/kg | 10 mg/kg | 3.1 mg/kg | >100 mg/kg | 18 µM | 1.4 µM | – | – | – | – | – | – | –
2 | O=C(Nc1nccs1)c1c(C(F)(F)F)nc2c(C(F)(F)F)cccc2c1O | 0.5 mg/kg | – | – | 3.8 mg/kg | – | – | – | 3 µM | 0.4 µM | 0.5 mg/kg | 15 mg/kg | 3.5 mg/kg | – | – | – | –
3 | O=C(Nc1nccs1)c1cnc2c(C(F)(F)F)cccc2c1O | 5 mg/kg | – | – | – | – | – | – | 35 µM | 2.8 µM | – | – | – | 5 mg/kg | inactive | >500 mg/kg | > 100 mg/kg
